The values that follow come from ChEMBL document CHEMBL3804792, “Discovery and analgesic evaluation of 8-chloro-1,4-dihydropyrido[2,3-b]pyrazine-2,3-dione as a novel potent d-amino acid oxidase inhibitor” (Eur J Med Chem, 2016).

Activity calls are given as the source filed them.

Series [1] addresses D-amino-acid oxidase (Sus scrofa, UniProt P00371). In words: Inhibition of DAAO in porcine kidney homogenate using D-alanine as substrate assessed as pyruvate production incubated for 5 mins by microplate reader analysis.
Series [2] addresses D-amino-acid oxidase (Rattus norvegicus, UniProt O35078). In words: Inhibition of rat spinal DAAO using D-alanine as substrate assessed as pyruvate production incubated for 60 mins by microplate reader analysis.
Series [3] has as its target D-amino-acid oxidase (Homo sapiens, UniProt P14920). In words: Inhibition of human recombinant DAAO using D-alanine as substrate assessed as pyruvate production incubated for 60 mins by microplate reader analysis.
Series [4] has as its system Rattus norvegicus. In words: Analgesic activity in Wistar rat assessed as inhibition of formalin-induced paw flinch response in acute phase up to 3 ug, it administered as bolus injection 30 mins prior to formalin challenge measured within 10 mins relative to normal saline control. It counts as functional, organism-based. In a few lines:
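Intrathecally catheterized male Wistar rats (n = 6 per group) got a bolus of saline (10 µL) or compound (0.1–3 µg) 30 min before 50 µL 5% formalin sc into dorsal right hindpaw. Flinches counted in 1-min epochs every 10 min for 90 min; acute phase is the first 10 min. Compared with saline by one-way ANOVA and Student-Newman-Keuls test.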

The subject of series [5] is Rattus norvegicus. Kind of series: Analgesic activity in it dosed Wistar rat assessed as inhibition of formalin-induced paw flinch response in tonic phase administered as bolus injection 30 mins prior to formalin challenge measured from 10 to 90 mins relative to normal saline control. The class given is functional. In a few lines: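 Intrathecally catheterised male Wistar rats, n = 6 per group. A bolus of 0.1-3 µg was given intrathecally 30 min before 50 µL of 5% formalin s.c. into the dorsal right hindpaw. Flinches counted in 1-min epochs at 10-min intervals over 90 min. […] Saline (10 µL) group as control.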

Series [6] concerns Rattus norvegicus. Kind of series: Analgesic activity in Wistar rat assessed as inhibition of NMDA-induced pain at 10 ug, it administered 30 mins prior to NMDA challenge measured for 10 mins. It counts as functional, organism-based. In a few lines:
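Male Wistar rats with lumbar intrathecal PE-10 catheters, placement checked by lidocaine-induced hind-limb paralysis; n = 6 per group. Intrathecal saline, MK-801 or compound 30 min before intrathecal NMDA (5 nmol). Scratching, biting and licking duration recorded for 10 min; means ± S.E.M., one-way ANOVA with Student-Newman-Keuls test versus saline.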

The species entered for series [7] is Rattus norvegicus. In words: Analgesic activity in Wistar rat spinal nerve ligation-induced neuropathic pain model assessed as reduction in mechanical allodynia assessed as increase in ipsilateral paw withdrawal response at 30 ug, it measured after 1 hr. The class given is functional. In a few lines:
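Spinal nerve-ligated male Wistar rats, intrathecally catheterised; only rats with threshold <8 g and no major impairment were included. After intrathecal dosing, ipsilateral hind-limb withdrawal threshold to monofilaments was measured on a metal grid after ≥30 min acclimation, at 0.5, 1, 2 and 4 h. n = 6. Results converted to %MPE against baseline.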

For series [8], the species on record is Rattus norvegicus. Kind of series: Effect on contralateral paw withdrawal in Wistar rat spinal nerve ligation-induced neuropathic pain model at 30 ug, it measured after 0.5 to 4 hrs. As to conditions: in vivo, icv_or_intrathecal. The class given is ADME, organism-based. In short, it runs like this:
(§1)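 Spinal nerve-ligated male Wistar rats, included only with ipsilateral withdrawal threshold < 8 g and no major impairment, dosed intrathecally. Mechanical thresholds (von Frey monofilaments on a metal grid) and radiant-heat paw withdrawal latency (20 s cut-off, mean of three trials 10 min apart) measured on both paws before and 0.5, 1, 2, 4 h after dosing. Thresholds converted to % MPE; two-way ANOVA.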

Series [9] is filed under the species Rattus norvegicus. Kind of series: Analgesic activity in Wistar rat spinal nerve ligation-induced neuropathic pain model assessed as reduction in heat hyperalgesia assessed as increase in ipsilateral paw withdrawal response at 30 ug, it measured after 1 hr. The class given is functional. In a few lines: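 Spinal nerve-ligated male Wistar rats, intrathecally catheterised; only those with ipsilateral withdrawal threshold <8 g were used. After intrathecal dosing, radiant heat was applied to the plantar hind paw and withdrawal latency read, cut-off 20 s. Each paw tested three times at 10-min intervals and averaged. n = 6. Read at 0.5, 1, 2 and 4 h.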

For series [10], the species on record is Rattus norvegicus. In words: Analgesic activity in Wistar rat spinal nerve ligation-induced neuropathic pain model assessed as reduction in mechanical allodynia assessed as increase in ipsilateral paw withdrawal response at 30 ug, it measured after 0.5 to 4 hrs. It counts as functional, organism-based. In a few lines: as §1
Series [11] is filed under the species Rattus norvegicus. In words: Analgesic activity in Wistar rat spinal nerve ligation-induced neuropathic pain model assessed as reduction in heat hyperalgesia assessed as increase in ipsilateral paw withdrawal response at 30 ug, it measured after 0.5 to 4 hrs. The class given is functional, organism-based. In a few lines:
as §1

In series [12] the test system is Mus musculus. In words: Analgesic activity in Swiss mouse assessed as inhibition of formalin-induced tonic pain at 10 mg/kg administered as oral gavage 30 mins prior to formalin challenge measured from 20 to 40 mins relative to normal saline control. It counts as functional. Also on record: scale not given: the % may be the effect or the level left. In a few lines: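 Fasted male Swiss mice (18-22 g), n = 6. Dosed 10 mg/kg by oral gavage 30 min before 10 µL of 5% formalin in 0.9% saline injected s.c. into the dorsal right hindpaw. Licking/biting duration was scored manually and pooled over 20-40 min as tonic pain. Drug dissolved in normal saline at pH 7.3-7.5. Compared with a saline control group.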

Series [13] concerns Mus musculus. In words: Analgesic activity in Swiss mouse assessed as inhibition of formalin-induced acute pain at 0.3 to 10 mg/kg, sc administered 30 mins prior to formalin challenge measured within 5 mins relative to normal saline control. It counts as functional, organism-based. In short, it runs like this: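 Male Swiss mice (18e22 g), n = 6 per group; saline (10 mL/kg) or compound sc 30 min before 10 µL 5% formalin in 0.9% saline sc into dorsal right hindpaw. Licking/biting duration manually pooled over 0–5 min (acute phase) and compared with saline group; one-way ANOVA with Student-Newman-Keuls post-hoc test.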

Series [14] relates to Mus musculus. Kind of series: Analgesic activity in sc dosed Swiss mouse assessed as inhibition of formalin-induced tonic pain administered 30 mins prior to formalin challenge measured from 20 to 40 mins relative to normal saline control. The class given is functional. In a few lines: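 Male Swiss mice, n = 6 per group. Dosed s.c. at 0.3-30 mg/kg in saline (10 mL/kg) 30 min before 10 µL of 5% formalin s.c. into the dorsal right hindpaw. Licking/biting time was pooled over 20-40 min as tonic pain. Values compared with saline control. Emax and ED50 taken from the dose-response. One-way ANOVA with Student-Newman-Keuls test.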

The nature of series [15]: Apparent oral bioavailability in Swiss mouse at 10 mg/kg administered as oral gavage. It counts as ADME, organism-based. The note with it: in vivo, read-out: Fapp.
For series [16], the system named is Mus musculus. In words: Attenuation of morphine analgesic tolerance in Swiss mouse assessed as latency of licking/biting/jumping at 10 ug, it bid coadministered with morphine at 12 hr intervals for 7 days by hot-plate test. The class given is functional, organism-based. In a few lines: (§2)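 Swiss mice (n = 6 per group) received intrathecal saline, morphine, or compound (10 µg) plus morphine twice daily, 12 h apart, for 7 days. On day 8, a single intrathecal saline or compound dose was given 15 min before saline or morphine challenge. Hot plate at 55 ± 0.1 °C with 40 s cut-off; lick/bite/jump latency read before and 0.5, 1, 2 h after injection on days 1, 3, 5, 7, 8. AUC0–2 h analysed by two-way ANOVA with Student-Newman-Keuls test.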
On the technique in general: In hot-plate and tail-flick tests a longer latency is read as antinociception.

The subject of series [17] is Mus musculus. In words: Reversal of morphine analgesic tolerance in 10 ug, it BID for 7 days morphine pre-treated Swiss mouse assessed as latency of licking/biting/jumping at 10 ug, it administered as single bolus injection 15 mins prior to morphine challenge on day 8 by hot-plate test. It counts as functional, organism-based. In a few lines: as §2
In series [18] the test system is Rattus norvegicus. Kind of series: Analgesic activity in Wistar rat assessed as inhibition of NMDA-induced pain at 0.1 ug, it administered 30 mins prior to NMDA challenge measured for 10 mins. It counts as functional. In a few lines:
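Male Wistar rats (180-250 g), n = 6 per group, with intrathecal lumbar PE-10 catheters checked by lidocaine paralysis. Dosed 0.1 µg intrathecally 30 min before 5 nmol NMDA given intrathecally. Duration of scratching, biting and licking recorded for 10 min immediately after NMDA. Saline (10 µL) group as control. One-way ANOVA with Student-Newman-Keuls test.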

Chain of D-amino-acid oxidase (Rattus norvegicus, UniProt O35078) (O35078 whole entry): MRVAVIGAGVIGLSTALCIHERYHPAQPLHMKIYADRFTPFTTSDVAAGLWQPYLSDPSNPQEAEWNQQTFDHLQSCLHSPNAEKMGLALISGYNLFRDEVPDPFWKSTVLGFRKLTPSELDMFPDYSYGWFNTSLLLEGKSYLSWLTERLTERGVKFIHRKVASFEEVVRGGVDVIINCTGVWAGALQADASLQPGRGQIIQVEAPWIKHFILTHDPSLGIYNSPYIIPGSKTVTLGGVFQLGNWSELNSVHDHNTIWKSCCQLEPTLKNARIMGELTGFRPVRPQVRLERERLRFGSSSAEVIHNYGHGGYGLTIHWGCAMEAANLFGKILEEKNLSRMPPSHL
Chain of D-amino-acid oxidase (Homo sapiens, UniProt P14920) (P14920 whole entry): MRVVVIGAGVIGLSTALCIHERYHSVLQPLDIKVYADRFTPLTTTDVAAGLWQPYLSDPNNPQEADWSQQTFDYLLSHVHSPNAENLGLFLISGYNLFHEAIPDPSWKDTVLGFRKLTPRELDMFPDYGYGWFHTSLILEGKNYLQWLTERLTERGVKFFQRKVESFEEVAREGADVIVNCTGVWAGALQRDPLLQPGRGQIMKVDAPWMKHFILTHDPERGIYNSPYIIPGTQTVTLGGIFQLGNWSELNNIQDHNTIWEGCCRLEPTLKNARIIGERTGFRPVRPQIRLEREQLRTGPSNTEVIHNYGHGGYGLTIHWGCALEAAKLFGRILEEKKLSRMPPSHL
Chain of D-amino-acid oxidase (Sus scrofa, UniProt P00371) (P00371 whole entry): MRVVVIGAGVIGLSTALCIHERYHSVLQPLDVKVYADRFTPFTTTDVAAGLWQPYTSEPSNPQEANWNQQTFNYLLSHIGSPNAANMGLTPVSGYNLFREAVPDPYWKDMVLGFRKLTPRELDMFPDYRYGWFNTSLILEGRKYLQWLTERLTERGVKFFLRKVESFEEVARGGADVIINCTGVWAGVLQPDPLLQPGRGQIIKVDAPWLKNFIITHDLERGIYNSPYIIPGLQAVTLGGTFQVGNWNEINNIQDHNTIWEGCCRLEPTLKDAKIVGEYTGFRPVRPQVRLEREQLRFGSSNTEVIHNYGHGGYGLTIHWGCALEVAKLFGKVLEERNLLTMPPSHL

By IC50 is commonly meant the midpoint of a concentration-inhibition curve. For the compound `O=c1[nH]c2ncc(Br)c(Br)c2[nH]c1=O`, the 50% inhibitory concentration (IC50) at D-amino-acid oxidase [1] stood at 0.53 µM.
Still for that read-out and setting: the value for `Oc1nc2ccc(Cl)nc2nc1O` was 20.3 µM; that for `O=c1[nH]c2ccc(OCCc3ccccc3)nc2[nH]c1=O` was greater than 300 µM.
Same read-out and setting: the value for `Oc1nc2cc(C(F)(F)F)cnc2nc1O` was 22.9 µM.
The same measure, in the same setting: the value for `Oc1nc2cc(Br)cnc2nc1O` was 12.4 µM; that for `Cc1ccnc2[nH]c(=O)c(=O)[nH]c12` was 0.63 µM; that for `CCc1ccnc2[nH]c(=O)c(=O)[nH]c12` was 2.4 µM.
On to `CCOc1ccnc2[nH]c(=O)c(=O)[nH]c12`, for which the concentration for half-maximal inhibition (IC50) at D-amino-acid oxidase [1] is greater than 100 µM.
Same read-out and setting: the value for `COc1ccc2nc(O)c(O)nc2n1` was greater than 100 µM.
In the case of `O=c1[nH]c2nccc(Br)c2[nH]c1=O`, the values for the IC50 on D-amino-acid oxidase [1], at D-amino-acid oxidase [2] and at D-amino-acid oxidase [3] were 0.22 µM, 2.24 µM and 2.24 µM, respectively.
Take `CC(C)Oc1ccnc2[nH]c(=O)c(=O)[nH]c12`: at D-amino-acid oxidase [1], the IC50 is greater than 100 µM.
Take `Oc1nc2cc(Cl)cnc2nc1O`: the IC50 on D-amino-acid oxidase [1] was 6.7 µM.
For `Cc1c(Cl)cnc2nc(O)c(O)nc12`, the half-maximal inhibitory concentration (IC50) at D-amino-acid oxidase [1] was determined as 0.26 µM; at D-amino-acid oxidase [2], 4.16 µM; at D-amino-acid oxidase [3], 1.13 µM.
The term Emax denotes the maximal effect, on the per cent scale that the assay sets. Turning to `O=c1[nH]c2nccc(Cl)c2[nH]c1=O`, the IC50 is 0.18 µM on D-amino-acid oxidase [1], 0.14 µM at D-amino-acid oxidase [2] and 0.21 µM at D-amino-acid oxidase [3]. The result in the series with Rattus norvegicus [4], in the series with Rattus norvegicus [6] and with Mus musculus [13] was inactive. In addition, the Activity result in the series on Rattus norvegicus [5] was “Dose-dependent effect”; in the series listed under Rattus norvegicus [8] it was “Non-toxic”; with Mus musculus [12] it was 30%; with Mus musculus [14], “Dose-dependent effect”. The ED50 in the series with Rattus norvegicus [5] turned out to be 0.25 µg; in the series on Mus musculus [14], 1.8 mg/kg. The Emax with Rattus norvegicus [5] (Rattus norvegicus, Wistar) was 67.1%; with Mus musculus [14] it was 49%. In addition, the MPE in the series listed under Rattus norvegicus [7] came to 54.4%; in the series listed under Rattus norvegicus [9], 80.8%. Moreover, the outcome in the series listed under Rattus norvegicus [10], in the series listed under Rattus norvegicus [11], with Mus musculus [16] and in the series with Mus musculus [17] was Active. Besides, in series [15], the bioavailability turned out to be 30%.
For `Oc1noc2cc(Cl)ccc12`, the IC50 at D-amino-acid oxidase [1] came out at 0.21 µM; at D-amino-acid oxidase [2] it was 0.09 µM.
As to `O=c1[nH]c2ncc(Br)c(Cl)c2[nH]c1=O`, at D-amino-acid oxidase [1], the IC50 was 0.48 µM.
Take `O=c1[nH]c2nccc(Oc3ccccc3)c2[nH]c1=O`: on D-amino-acid oxidase [1], the IC50 is greater than 1000 µM.
The same measure, in the same setting: under `Oc1nc2ccccc2nc1O` stands 33.6 µM.
Same read-out and setting: the value for `Oc1nc2cccnc2nc1O` was 5.7 µM; that for `COc1ccnc2[nH]c(=O)c(=O)[nH]c12` was 85.7 µM.
The same measure, in the same setting: the value for `O=C(O)c1cnc2[nH]c(=O)c(=O)[nH]c2c1` was greater than 1000 µM.
For `O=c1[nH]c2cc(F)cnc2[nH]c1=O`, the IC50 at D-amino-acid oxidase [1] worked out at 0.46 µM.
Still for that read-out and setting: the value for `O=c1[nH]c2nccc(OCCCc3ccccc3)c2[nH]c1=O` was greater than 300 µM; that for `O=c1[nH]c2nccc(OCc3ccccc3)c2[nH]c1=O` was greater than 300 µM.
The same measure, in the same setting: under `CCOc1ccc2[nH]c(=O)c(=O)[nH]c2n1` stands greater than 100 µM; under `Cc1cnc2nc(O)c(O)nc2c1`, 36.7 µM; under `Cc1c(Br)cnc2nc(O)c(O)nc12`, 0.4 µM.
On the same count and under the same terms, under `Cc1ccc2nc(O)c(O)nc2n1` stands 17.7 µM.
As for `O=c1[nH]c2ncc(Cl)c(Br)c2[nH]c1=O`, the IC50 is 0.24 µM on D-amino-acid oxidase [1], 7.99 µM at D-amino-acid oxidase [2] and 1.38 µM on D-amino-acid oxidase [3].
Take `O=c1[nH]c2ncc(Cl)c(Cl)c2[nH]c1=O`: the IC50 on D-amino-acid oxidase [1] came to 0.65 µM.
Turning to `O=c1[nH]c2ccc(OCc3ccccc3)nc2[nH]c1=O`, the IC50 on D-amino-acid oxidase [1] was greater than 300 µM.
Same read-out and setting: the value for `O=c1[nH]c2nccc(C(F)(F)F)c2[nH]c1=O` was 0.52 µM.
Same read-out and setting: under `O=c1[nH]c2nccc(OCCc3ccccc3)c2[nH]c1=O` stands greater than 300 µM; under `COC(=O)c1cnc2[nH]c(=O)c(=O)[nH]c2c1`, greater than 1000 µM.
`C[C@]12N[C@H](Cc3ccccc31)c1ccccc12` [DIZOCILPINE]: the “inhibition (INH)” value in the series on Rattus norvegicus [18] is 80%.
As to `Cc1c(F)cnc2[nH]c(=O)c(=O)[nH]c12`, the values for the IC50 at D-amino-acid oxidase [1], at D-amino-acid oxidase [2] and on D-amino-acid oxidase [3] were 0.15 µM, 0.15 µM and 0.34 µM, respectively.
